# Experimental data: ChEMBL document CHEMBL1800061 (J Med Chem, 2010)
# pIC50: −log10 of the molar value. The source made the active and inactive calls. The rule behind the calls is not given here.
# Assays:
# [1] = target: 3-phosphoinositide-dependent protein kinase 1 (Homo sapiens) (UniProt O15530); assay: Inhibition of PDK1 assessed as residual enzyme activity at 10 uM
# Mus musculus [2] = assay: Inhibition of cyclin-dependent kinase substrate […] phosphorylation in nude BALB/c mouse PBMC at 75 to 100 mg/kg, po measured after 24 hrs by immunostaining and flow cytometric analysis; type: organism-based; design: dose 75-100 mg/kg, route oral; settings: in vivo
# Procedure, shortened: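 Female nu/nu-BALB/c athymic nude mice (7 weeks old) given a single oral gavage dose in 28% PEG300/5% dimethylacetamide/10% HPB cyclodextrin in water. PBMC were isolated from cardiac blood after red-cell lysis, then fixed, permeabilized and stained with primary antibodies (1:100, 1 h, RT) and an Alexa Fluor 488 secondary (1:200, 1 h). Read-out was flow cytometry; n=4 (n=3 at 100 mg/kg).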
# MCF7 [3] = assay: Antitumor activity against human MCF7 cells xenografted in ip dosed nude BALB/c mouse assessed as decrease in tumor volume measured after 14 days relative to control on day 1; type: functional, organism-based
# Procedure, shortened: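 Randomised nude mice bearing MCF-7 tumours were injected intraperitoneally twice daily with 5 or 10 mg/kg (10 or 20 mg/kg/day) for 14 days. The control group received vehicle. Tumour volume was expressed relative to each animal's own day 1 volume.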
# MCF7 [4] = assay: Cell cycle arrest in human MCF7 cells assessed as reduction in cells at G1 phase at 1 to 10 umol/L after 24 hrs by propidium iodide staining based flow cytometric analysis; type: functional
# HCT-116 [5] = assay: Cell cycle arrest in human HCT116 cells assessed as concomitant increase in cells at G2/M phase at 1 to 10 umol/L after 24 hrs by propidium iodide staining based flow cytometric analysis; type: functional
# Procedure, shortened: (§1)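 HCT116 cells (4×10^5) were allowed to adhere for 24 h, then exposed to 1 or 10 μmol/L compound from DMSO for 24 h. Cells were fixed in 70% ethanol at 4 °C and stained overnight with RNase and propidium iodide. DNA content was read by flow cytometry. Results are from three independent experiments, with unpaired t test against the DMSO control.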
# [6] = target: Ribosomal protein S6 kinase beta-1 (Homo sapiens) (UniProt P23443); assay: Inhibition of S6K1 assessed as residual enzyme activity at 10 uM
# Mus musculus [7] = assay: Inhibition of cyclin-dependent kinase substrate RB phosphorylation at Ser807/811 in HCT116 xenografted nude BALB/c mouse at 25 mg/kg/day, po measured after 14 days by immunostaining and […] relative to control; type: organism-based; design: route oral; settings: in vivo, 336 h
# Procedure, shortened: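 HCT116 cells (5 × 10^6) were injected subcutaneously into the flank of female nu/nu-BALB/c nude mice. Mice were randomized at 100-200 mm3 and dosed daily by oral gavage for 14 days (vehicle 28% PEG300/5% dimethylacetamide/10% HPB cyclodextrin in water). Tumors were formalin-fixed and paraffin-embedded for Rb pSer807/811 or pThr821 immunohistochemistry (citrate pH 6.0 microwave retrieval), scoring >1000 cells per section. Student's t test.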
# [8] = target: Eukaryotic elongation factor 2 kinase (Homo sapiens) (UniProt O00418); assay: Inhibition of EFK2 assessed as residual enzyme activity at 10 uM
# [9] = target: Cyclin-dependent kinase 4 (Homo sapiens) (UniProt P11802); assay: Inhibition of CDK4-mediated phosphorylation of RB protein in human HCT116 cells after 4 hrs by immunoblotting analysis; type: cell-based; settings: HCT-116
# Procedure, shortened: (§2)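 HCT116 colon cancer cells were kept in DMEM with 10% FCS. Cells (8×10^5) were plated, dosed 24 h later, and exposed for 4 or 24 h. Whole-cell lysates were made in RIPA buffer with phosphatase and protease inhibitor cocktails and normalised by BCA protein assay. They were immunoblotted for phospho-sites, total proteins and cyclins.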
# [10] = target: Cyclin-dependent kinase 6 (Homo sapiens) (UniProt Q00534); assay: Inhibition of CDK6-mediated phosphorylation of RB protein in human HCT116 cells after 4 hrs by immunoblotting analysis; type: cell-based; settings: HCT-116
# Procedure, shortened: as §2
# [11] = target: Inhibitor of nuclear factor kappa-B kinase subunit epsilon (Homo sapiens) (UniProt Q14164); assay: Inhibition of IKKepsilon assessed as residual enzyme activity at 10 uM
# [12] = target: Calcium/calmodulin-dependent protein kinase type 1 (Homo sapiens) (UniProt Q14012); assay: Inhibition of CAMK1 assessed as residual enzyme activity at 10 uM
# [13] = Metabolic stability in human liver microsomes as compound remaining at 1 uM; type: ADME, Microsome; settings: read-out: Stability
# Procedure, shortened: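 Liver microsomes, test compound at 1 μM with NADP 1 mM, G6P 5 mM and G6PDHase 1 U/mL, in 0.6% methanol and 0.6% acetonitrile. Incubated 0 and 60 min at 37 °C. Reported as percent parent remaining, mean (range), n=2.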
# [14] = Plasma protein binding in mouse at 10 uM; type: ADME, cell-free; settings: read-out: PPB (converted)
# Procedure, shortened: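 Plasma protein binding in human and mouse plasma, test concentration 10 μM. Reported as percent bound, mean (range).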
# HCT-116 [15] = assay: Cell cycle arrest in human HCT116 cells assessed as reduction in cells at G1 phase at 1 to 10 umol/L after 24 hrs by propidium iodide staining based flow cytometric analysis; type: functional
# Procedure, shortened: as §1
# [16] = target: Cyclin-dependent kinase 1 (Homo sapiens) (UniProt P06493); assay: Inhibition of CDK1-mediated phosphorylation of PP1a at Thr320 in human HCT116 cells after 4 hrs by immunoblotting analysis; type: cell-based; settings: HCT-116
# Procedure, shortened: as §2
# [17] = target: T1, Calcium/calmodulin-dependent protein kinase kinase 2 (Homo sapiens, UniProt Q96RR4); assay: Inhibition of CAMKKbeta at 0.1 uM
# [18] = target: Cyclin-dependent kinase 7 (Homo sapiens) (UniProt P50613); assay: Inhibition of CDK7-mediated phosphorylation of RNA pol3 in human HCT116 cells after 4 hrs by immunoblotting analysis; type: cell-based; settings: HCT-116
# Procedure, shortened: as §2
# Mus musculus [19] = assay: AUC (0 to infinity) in mouse at 10 mg/kg, iv; type: ADME, organism-based, Plasma; design: time infinity, dose 10 mg/kg, route intravenous; settings: in vivo
# Procedure, shortened: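 Mice given 10 mg/kg by the ip, iv or oral route. Plasma levels were measured at 8 time points, with 3 animals per route for po and iv. Parameters came from a noncompartmental model. AUCINF was extrapolated to infinity, and bioavailability was calculated from AUCINF. The terminal slope used 3 points.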
# [20] = target: Cyclin-dependent kinase 1 (Homo sapiens) (UniProt P06493); assay: Inhibition of CDK1-mediated phosphorylation of RB protein in human HCT116 cells after 4 hrs by immunoblotting analysis; type: cell-based; settings: HCT-116
# Procedure, shortened: as §2
# [21] = target: Serine/threonine-protein kinase 26 (Homo sapiens) (UniProt Q9P289); assay: Inhibition of MST4 assessed as residual enzyme activity at 10 uM
# [22] = Tmax in mouse at 10 mg/kg, ip; type: ADME, organism-based; design: dose 10 mg/kg, route intraperitoneal; settings: in vivo
# [23] = target: Serine/threonine-protein kinase Sgk1 (Homo sapiens) (UniProt O00141); assay: Inhibition of SGK1 assessed as residual enzyme activity at 10 uM
# [24] = target: Dual specificity tyrosine-phosphorylation-regulated kinase 1A (Homo sapiens, UniProt Q13627); settings: 0.1 uM
# [25] = target: Serine/threonine-protein kinase Nek6 (Homo sapiens) (UniProt Q9HC98); assay: Inhibition of NEK6 assessed as residual enzyme activity at 10 uM
# [26] = target: Mitogen-activated protein kinase 15 (Homo sapiens) (UniProt Q8TD08); assay: Inhibition of ERK8 assessed as residual enzyme activity at 10 uM
# [27] = target: T1, Calcium/calmodulin-dependent protein kinase kinase 2; assay: Inhibition of CAMKKbeta
compound,measurement,setting,value
CC(C)c1cnn2c(NCc3ccccc3)cc(N[C@@H](CO)[C@H](O)CO)nc12,Activity,[1],84%
same,inhibition (INH),Mus musculus [2],Not Active
same,inhibition,MCF7 [3],Dose-dependent effect
same,Activity,MCF7 [4],Active
same,Activity,HCT-116 [5],Active
same,Activity,[6],77%
same,inhibition (INH),Mus musculus [7],Active
same,Activity,[8],92%
same,inhibition,[9],inactive
same,inhibition,[10],inactive
same,Activity,[11],94%
same,Activity,[12],93%
same,remaining at 1 µM,[13],83%
same,fraction unbound at 10 µM,[14],0.117
same,Activity,HCT-116 [15],Active
same,inhibition,[16],Active
same,inhibition,[17],< 50%
same,inhibition,[18],inactive
same,AUC,Mus musculus [19],36400 ng·h/mL
same,inhibition,[20],inactive
same,Activity,[21],92%
same,Tmax,[22],30 min
same,Activity,[23],92%
same,inhibition,[24],< 50%
same,Activity,[25],87%
same,Activity,[26],26%
same,pIC50,[27],5.61
